CHOP inh: inhibitors of CHOP promoter induction, primary screen, cell-based, unfolded protein response, luciferase reporter; inhibition, % at 10 µM; AID 2732, 2010; 220,000 compounds, 3.8% hits; CHO-K1 CHOP-promoter luciferase, tunicamycin-induced, 15-18 h;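 active means compounds that reduced the stress-induced luciferase reporter signal by more than about 70% of percent inhibition, limit read from the data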;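 further: 0% = tunicamycin plus vehicle and 100% = wells without tunicamycin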
Wee1 stabilizer: Wee1 degradation inhibitors, primary screen, cell-based, HeLa, Wee1K328M-luciferase, luminescence | AID 1321, 2008 | 220,000 compounds, 1.2% hits | reporter increase, % at 5 µM | HeLa Luc-Wee1K328M stability; 100% = proteasome inhibitor MG132 effect;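 active means activation above the mean of all tested compounds plus 3 SD, set per screening run, cut at about 8.8% in these data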;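 further: cells exposed to compound for 20 h before luminescence read; 0% = DMSO alone and 100% = MG132 at 30 µM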
Arbovirus anti: antivirals against arbovirus infection, primary screen, cell-based, full library, 10K replicate subset; inhibition, % at 10 µM; arbovirus infection cell-based antiviral screen; 200,000 compounds, 0.37% hits; AID 1251, 2008; in the data active means inhibition above about 30%
L major viab: Leishmania major promastigote growth inhibition, primary screen. Leishmania major promastigotes, resazurin fluorescence viability. inhibition, % at 10 µM. 200,000 compounds, 9% hits. AID 1063, 2008;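 further: promastigotes grown with compound for 44 hours at 28 °C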
Rad51 HR inh: human RAD51 strand exchange inhibitors, primary screen, biochemical, fluorescence | inhibition, % at 10 µM | 200,000 compounds, 0.085% hits | hRad51 DNA strand exchange, fluorescence dequenching;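 active means inhibition above 40% at the single screening dose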;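 further: 0% = DMSO control wells and 100% = blanks with heterologous ssDNA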
Target sequence (Q06609 whole entry, looked up): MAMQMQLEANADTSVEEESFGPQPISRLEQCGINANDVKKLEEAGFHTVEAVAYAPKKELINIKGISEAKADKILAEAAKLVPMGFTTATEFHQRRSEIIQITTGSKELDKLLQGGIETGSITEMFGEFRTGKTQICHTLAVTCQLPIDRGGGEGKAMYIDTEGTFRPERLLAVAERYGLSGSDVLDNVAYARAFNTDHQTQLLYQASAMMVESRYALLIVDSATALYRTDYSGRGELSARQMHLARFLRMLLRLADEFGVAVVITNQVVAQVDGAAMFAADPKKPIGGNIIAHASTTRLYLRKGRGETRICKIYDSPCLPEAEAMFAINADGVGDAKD
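Material: Human Rad51 nucleoprotein filaments preassembled on unlabelled ssDNA | Also added: Labelled 47-mer dsDNA for strand exchange | Dosing: Single dose, 10 µM final compound | Schedule: 30-min compound preincubation and 15-min exchange, both room temperature | Technique: Fluorescence dequenching at 485/520 nm | Measure: Percent inhibition relative to plate controls and blanks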
PKD1 kinase inh: inhibitors of human PKD1 kinase, biochemical, fluorescence polarization. AID 797, 2007. 200,000 compounds, 0.056% hits. inhibition, % (no concentration beside the values). PKD1 kinase fluorescence polarization assay
* marks the source's active call; other numbers are inactive results; x = not tested or not shown. Only some compounds are listed: those with a hit (about 12% of all), similar ones and a draw of the others. Unless noted, no stated cut-off is given here; in the data, active means inhibition above about 50%; inactive means the rest.

SMILES	CHOP inh	Wee1 stabilizer	Arbovirus anti	L major viab	Rad51 HR inh	PKD1 kinase inh
COc1cc(OC)cc(C(=O)N[C@H](C(=O)OCC(=O)N2CCc3ccccc32)C(C)C)c1	48.3	-0.6	-3.2	6.4	-0.3	3.7
C/C(=N\NC(=O)C1CCCN(S(=O)(=O)c2ccccc2)C1)c1ccccn1 (stereo unspecified)	25.5	5.2	-36.0	99.5*	8.9	-15.8
COc1ccc(OCc2nnc(SCC(=O)c3ccccc3)o2)cc1	9.5	0.2	-13.6	-4.1	-16.6	-2.9
COc1ccc(CC(=O)Nc2cccc(SC)c2)cc1OC	22.4	-2.8	0.8	2.1	0.7	-6.2
COc1cccc(-n2c(CN3CCN(c4ccc(C)cc4)C(C)C3)nc3ccc([N+](=O)[O-])cc3c2=O)c1 (stereo unspecified)	10.7	-0.3	10.3	91.8*	6.5	0.2
CC(C)N1C(=O)/C(=C/c2nc3ccccc3c(=O)n2-c2ccccc2)c2ccccc21	15.8	-0.2	-24.1	100.1*	-0.2	-7.6
Cc1ccc(O)c(C(=O)/C=C/c2ccc3c(c2)OCCCO3)c1	-45.7	9.2*	-41.3	30.2	-2.2	1.6
O=c1c2ccccc2c(C=NC2CCN(Cc3ccccc3)CC2)c(O)n1Cc1ccc2c(c1)OCO2	5.8	5.0	-3.7	87.1*	9.1	-2.7
Cc1cc(C)c2c(c1)/C(=c1/sc3n(c1=O)CN(c1ccccc1)CN=3)C(=O)N2	81.1*	-3.1	x	x	5.9	x
N[C@@H](CC(=O)O)C(=O)O	27.8	x	x	x	x	x
COc1ccccc1/C=C\C=N\n1c(-c2ccc(Cl)cc2)n[nH]c1=S	89.1*	1.5	-4.0	-3.1	x	0.6
Cc1nn(-c2ccc(F)cc2)c(Cl)c1/C=N/NC(=O)c1cccs1	93.4*	-0.3	-10.7	-5.0	9.2	2.1
CCCCCn1c(SCC(=O)OCC)nc2cc(C(=O)NCc3ccco3)ccc2c1=O	73.4*	-2.5	-3.7	22.9	x	-6.7
Cc1ccc(C(=O)C[n+]2cccc(C(N)=O)c2)cc1	15.9	-1.0	x	x	15.3	x
O=C(NNS(=O)(=O)c1ccc(Br)cc1)c1csnn1	25.2	0.0	-5.5	4.3	-6.8	-7.6
Cc1ccc(NC(=O)/C(C#N)=C/c2cc(C)n(-c3ccc(N4CCOCC4)c([N+](=O)[O-])c3)c2C)c(C)c1	29.0	-3.7	0.6	-4.6	1.1	-3.2
CCC(C)(C)n1nnnc1C(c1ccc(O)c(OC)c1)N1CCN(c2nc3ccccc3s2)CC1 (stereo unspecified)	-32.9	-0.8	-4.8	5.9	7.0	7.2
CCC1=NN2C(=N)/C(=C\c3cccn3-c3ccc(C)cc3C)C(=O)N=C2S1	-12.9	0.1	39.4*	11.9	-5.0	-3.4
C=CCNC(=O)CC1C(=O)NCCN1Cc1ccc(-c2ccccc2)cc1 (stereo unspecified)	-17.6	10.8*	-2.9	-6.9	0.4	-3.1
COc1cc2c(cc1NC(=S)NC(=O)/C=C/c1ccc(OC)c(OC)c1)oc1ccccc12	-34.8	0.5	-1.8	46.4	-0.4	-6.2
Cc1ccc(S(=O)(=O)Nc2cc(C(=O)NCCN3CCCC3)ccc2N2CCCCC2)cc1	44.1	-1.5	-10.5	99.2*	-2.1	14.4
COc1ccc2c(c1)sc(=N)n2C	10.7	3.4	5.7	100.5*	-2.1	1.5
Cc1ccc(S(=O)(=O)NCc2ccc(/C=C(/C#N)C(=O)NCc3ccccc3)o2)cc1	24.4	-0.9	-4.5	70.4*	x	-5.4
COc1cc(/C=C2/CC/C(=C/c3ccc(O)c(OC)c3)C2=O)ccc1O	22.2	10.0*	x	x	x	x
Cc1ccc(NC(=O)CCSc2nnnn2-c2ccc3c(c2)OCO3)cc1C	72.6*	1.9	-11.6	34.8	x	-2.3
SMILES	CHOP inh	Wee1 stabilizer	Arbovirus anti	L major viab	Rad51 HR inh	PKD1 kinase inh
COc1ccc(-c2csc(NC(=O)CSc3nc(C)nc4sc(C(=O)O)c(C)c34)n2)cc1	5.9	2.3	x	x	x	x
O=C(CSc1nnc(-c2cccs2)n1Cc1ccccc1)NCc1ccc2c(c1)OCO2	8.2	-3.1	-4.6	15.1	-1.7	-6.5
CCN(CC(=O)Nc1cccc(C(C)=O)c1)S(=O)(=O)c1ccc(C)cc1	9.6	-2.8	0.2	7.2	x	0.9
NC1=NS(=O)(=O)NC1c1ccc(F)cc1 (stereo unspecified)	-11.0	1.4	4.3	14.1	-33.2	-3.9
COc1cc(/C=C(\C#N)C(=O)NCC2CCCO2)ccc1OCCC(C)C (stereo unspecified)	-14.6	0.6	x	x	6.8	x
COc1ccc(-c2cc(C(=O)N3CCN(C(c4ccccc4)c4ccccc4)CC3)no2)cc1OC	2.2	0.3	19.0	94.2*	-2.1	-6.8
N#C/C(=C/c1ccc(Oc2ccc([N+](=O)[O-])cn2)cc1)C(=O)N1CCOCC1	-16.5	-0.1	2.0	65.5*	1.4	-2.1
CC1=CN2C(=N)/C(=C/c3ccc(Sc4ccc(Cl)cc4)o3)C(=O)N=C2S1	76.7*	0.2	-4.5	6.3	-15.1	-8.5
Cc1ccc(C(=O)NCc2ccco2)cc1S(=O)(=O)Nc1cccc(Cl)c1	19.4	3.9	1.7	0.8	-5.3	-4.4
O=C(NC(=S)Nc1cccc(Cl)c1N1CCCCC1)c1ccc2c(c1)OCCO2	35.4	0.1	2.3	96.9*	10.3	-6.6
CS(=O)(=O)c1ccc2nc(NC(=O)c3cc(-c4ccccc4)nn3-c3ccccc3)sc2c1	7.4	0.7	0.8	99.9*	1.4	0.3
O=C(OC(c1ccc(NS(=O)(=O)c2ccccc2)cc1)(C(F)(F)F)C(F)(F)F)c1ccccc1	92.3*	-3.0	-11.5	100.0*	-3.7	-8.0
O=C(N/N=C/c1cc([N+](=O)[O-])ccc1O)c1c[nH]c2ccccc12	80.7*	4.8	x	x	x	x
CN(C)S(=O)(=O)c1cccc(-c2cn3ccccc3n2)c1	3.9	1.7	3.0	5.7	-9.3	1.1
COc1ccc(CCc2nnc(CCC(=O)NCc3ccc4ncccc4c3)o2)cc1	-20.5	0.9	4.5	-2.8	25.4	-1.9
Cc1ccc(CNC(=O)CCc2ccc(S(=O)(=O)NC3CCCCC3)cc2)cc1	15.1	-2.4	-3.5	72.8*	1.7	4.5
Cn1c(=O)c(C(=O)NC2CCCCCCC2)c(O)c2ccccc21	11.9	1.1	-15.5	-6.4	-5.5	2.4
Cc1cc(C)c(O)c(-c2cc(C(=O)Nc3ccc(S(=O)(=O)N4CCOCC4)cc3)[nH]n2)c1	85.2*	3.5	-25.6	90.4*	1.5	6.1
COc1ccc(C(=O)/C=C/Nc2ccc(S(=O)(=O)Nc3onc(C)c3C)cc2)cc1	10.9	0.4	3.1	66.3*	-5.2	-6.2
CC(=O)N1C(=O)N(C(C)=O)C2C1N(C)C(=O)N2C(C)=O (stereo unspecified)	-7.0	-1.0	-3.0	-7.2	4.9	-3.6
CN(C)C(=O)CSc1nc2ccc(N3C(=O)c4ccccc4C3=O)cc2s1	13.6	-2.0	x	x	x	x
CCOc1c(Br)cc(CNc2ccc3c(c2)OCCO3)cc1OC	1.3	5.8	-7.5	8.7	0.1	-0.3

Screening results: PubChem BioAssay, several laboratories
